Assay results as given in ChEMBL document CHEMBL4325827, “Bifidenone: Structure-Activity Relationship and Advanced Preclinical Candidate” (J Med Chem, 2018).

Key:
[1] = Toxicity in Crl:NU(NCr)-Foxn1 nu mouse xenografted with human NCI-H460 cells assessed as maximum body weight loss at 60 mg/kg, ip qd administered for 3 consecutive days followed by 2 days of rest for 3 cycles measured after 8 days post dose relative to control; format: organism-based; settings: in vivo, 192 h
How it was run: (§1)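 Female athymic nude mice bearing subcutaneous xenografts, started from cultured cells (NCI-H460, Calu-6, NCI-H69, LOX-IMVI) or from serially passaged tumour fragments (NCI-H522). Mice were grouped into vehicle and treatment arms at tumour volumes of about 75-200 mm3. Dosing was ip at 5-10 mL/kg in 22% ethanol, 38% PEG400, 40% 20 mM Na citrate pH 5.0. Caliper volumes were taken as (length × width2)/2. Treated and control delta weights were median tumour weight minus staging-day median.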

[2] = Plasma concentration in Crl:NU(NCr)-Foxn1 nu mouse xenografted with human NCI-H460 cells at 40 mg/kg, ip injected via vehicle solution measured at 1 hr post injection by LC-MS analysis; format: ADME, organism-based; settings: in vivo
How it was run: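 Male Nu/Nu mice, some bearing NCI-H460 or LOX-IMVI xenografts, given a single ip dose at 3 mL/kg. Organic vehicle components were dissolved first, with the aqueous part added gradually. Mice were euthanized at 1 h or 3 h. Cardiac blood was taken into NaEDTA/NaF plasma separator tubes. Quantification used loratadine internal standard against a spiked blank-plasma curve. Tumours were run as duplicate ~200 mg samples homogenized in 3% SDS and extracted twice with ethyl acetate, assuming 1 g tissue = 1 mL.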

[3] = Toxicity in Crl:NU(NCr)-Foxn1 nu mouse xenografted with human NCI-H460 cells assessed as mortality at 60 mg/kg, ip qd administered for 3 consecutive days followed by 2 days of rest for 3 cycles; format: organism-based; settings: in vivo, 48 h
How it was run: (§2)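 Female athymic nude mice bearing subcutaneous xenografts started from cultured human tumor cells. Mice were split into vehicle and treatment groups once tumors reached about 75-200 mm3. Dosing was ip at 5-10 mL/kg in 22% ethanol, 38% PEG400, 40% 20 mM Na citrate pH 5.0. Deaths per group were recorded alongside maximum mean bodyweight loss.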

[4] = Toxicity in Crl:NU(NCr)-Foxn1 nu mouse xenografted with human […] cells assessed as mortality at 40 mg/kg, ip qd administered for 3 consecutive days followed by 2 days of rest for 3 cycles; format: organism-based; settings: in vivo, 48 h
How it was run: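 Female athymic nude mice bearing subcutaneous NCI-H522 xenografts started from tumor fragments kept by continuous in vivo passage. Mice were grouped once tumors reached about 75-200 mm3. Dosing was ip at 5-10 mL/kg in 22% ethanol, 38% PEG400, 40% 20 mM Na citrate pH 5.0. Deaths per group were recorded with maximum mean bodyweight loss.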

[5] = Toxicity in Crl:NU(NCr)-Foxn1 nu mouse xenografted with human NCI-H69 cells assessed as mortality at 60 mg/kg, ip dosed on day 1 followed by 4 days rest and subsequently dosed at 60 mg/kg, ip qd administered for 3 consecutive days followed by 2 days of rest for 2 cycles; format: organism-based; settings: in vivo; how it was run: as §2
[6] = Toxicity in Crl:NU(NCr)-Foxn1 nu mouse xenografted with human NCI-H69 cells assessed as maximum body weight loss at 70 mg/kg, ip dosed on day 1 followed by 4 days rest and subsequently dosed at 70 mg/kg, ip qd administered for 3 consecutive days followed by 2 days of rest for 2 cycles measured after 3 days post dose relative to control; format: organism-based; settings: in vivo, 72 h; how it was run: as §1
[7] = Toxicity in Crl:NU(NCr)-Foxn1 nu mouse xenografted with human NCI-H460 cells assessed as mortality at 40 mg/kg, ip qd administered for 3 consecutive days followed by 2 days of rest for 3 cycles; format: organism-based; settings: in vivo, 48 h; how it was run: as §2
[8] = Toxicity in Crl:NU(NCr)-Foxn1 nu mouse xenografted with human Calu6 cells assessed as maximum body weight loss at 50 mg/kg, ip qd administered for 3 consecutive days followed by 2 days of rest for 4 cycles measured after 17 days post dose relative to control; format: organism-based; settings: in vivo, 408 h; how it was run: as §1
[9] = tested on: Calu-6; experiment: (§3) Antitumor activity against human Calu6 cells xenografted in Crl:NU(NCr)-Foxn1 nu mouse assessed as tumor growth inhibition at 60 mg/kg, ip qd administered for 3 consecutive days followed by 2 days of rest for 4 cycles relative to control; format: functional; settings: Calu-6, ip, 48 h, read-out: TGI; how it was run: as §1
[10] = tested on: NCI-H460; experiment: Antitumor activity against human NCI-H460 cells xenografted in Crl:NU(NCr)-Foxn1 nu mouse assessed as tumor growth inhibition at 60 mg/kg, ip qd administered for 3 consecutive days followed by 2 days of rest for 3 cycles relative to control; format: functional; settings: 48 h, read-out: TGI; how it was run: as §1
[11] = tested on: NCI-H69; experiment: as §3, with “NCI-H69” for “Calu6”, “70 mg/kg, ip dosed on day 1 followed by 4 days rest and subsequently dosed at 70” for “60”, “2” for “4”; format: functional; settings: read-out: TGI; how it was run: as §1
[12] = tested on: HCT-15; experiment: Potency index, ratio of paclitaxel IC50 to compound IC50 for taxane-resistant human HCT15 cells after 72 hrs by CellTiter 96 aqueous nonradioactive cell proliferation assay; format: functional
[13] = tested on: SF-295; experiment: Antiproliferative activity against taxane-resistant human SF295 cells after 72 hrs by CellTiter 96 aqueous nonradioactive cell proliferation assay; format: functional, cell-based; settings: SF-295, 72 h
How it was run: (§4)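 Antiproliferation in cultured tumour cells, at least 3 replicate wells per concentration per experiment. NCI-H460 came from ATCC. M14, NCI/ADR-RES, OVCAR-4, HCT-15, ACHN and SF-295 came from the National Cancer Institute. IC50 reported from single experiments where no SD is given.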

[14] = tested on: OVCAR-4; experiment: Antiproliferative activity against taxane-resistant human OVCAR4 cells after 72 hrs by CellTiter 96 aqueous nonradioactive cell proliferation assay; format: functional, cell-based; settings: OVCAR-4, 72 h; how it was run: as §4
[15] = tested on: M14; experiment: Antiproliferative activity against human M14 cells after 72 hrs by CellTiter 96 aqueous nonradioactive cell proliferation assay; format: functional, cell-based; settings: M14, 72 h; how it was run: as §4
[16] = Toxicity in Crl:NU(NCr)-Foxn1 nu mouse xenografted with human LOX-IMVI cells assessed as mortality at 40 mg/kg, ip qd administered for 5 consecutive days; format: organism-based; settings: in vivo; how it was run: as §2
[17] = tested on: SF-295; experiment: Potency index, ratio of paclitaxel IC50 to compound IC50 for taxane-resistant human SF295 cells after 72 hrs by CellTiter 96 aqueous nonradioactive cell proliferation assay; format: functional
[18] = tested on: NCI-H522; experiment: Antitumor activity against human NCI-H522 cells xenografted in Crl:NU(NCr)-Foxn1 nu mouse assessed as tumor growth inhibition at 50 mg/kg, ip qd administered for 3 consecutive days followed by 2 days of rest for 3 cycles relative to control; format: functional; settings: 48 h, read-out: TGI; how it was run: as §1
[19] = tested on: NCI-H460; experiment: Antitumor activity against human NCI-H460 cells xenografted in Crl:NU(NCr)-Foxn1 nu mouse assessed as tumor growth inhibition at 40 mg/kg, ip qd administered for 3 consecutive days followed by 2 days of rest for 3 cycles relative to control; format: functional; settings: 48 h, read-out: TGI; how it was run: as §1
[20] = tested on: LOX IMVI; experiment: Antitumor activity against human LOXIMVI cells xenografted in Crl:NU(NCr)-Foxn1 nu mouse assessed as tumor growth inhibition at 30 mg/kg, ip qd for 7 consecutive days relative to control; format: functional; settings: read-out: TGI; how it was run: as §1
[21] = tested on: ACHN; experiment: Potency index, ratio of paclitaxel IC50 to compound IC50 for taxane-resistant human ACHN cells after 72 hrs by CellTiter 96 aqueous nonradioactive cell proliferation assay; format: functional

SMILES: C=CC[C@H]1C[C@]2([C@H](C)Cc3cc(O)c(OC)cc3F)OCOC2=CC1=O
- Activity [1]: 12%
- Drug uptake [2]: Active
- Activity [3]: Non-Toxic
- Activity [4]: Non-Toxic
- Activity [5]: Non-Toxic
- Activity [6]: 9%
- Activity [7]: Toxic
- Activity [8]: 4%
- inhibition in vivo at 60 mg/kg [9]: 63%
- inhibition in vivo at 60 mg/kg [10]: 67%
- inhibition in vivo at 70 mg/kg [11]: 84%
- Ratio IC50 [12]: 14
- IC50 [13]: 9.6 nM
- IC50 [14]: 8 nM
- IC50 [15]: 17 nM
- Activity [16]: Non-Toxic
- Ratio IC50 [17]: 6
- inhibition in vivo at 50 mg/kg [18]: 69%
- inhibition in vivo at 40 mg/kg [19]: 71%
- inhibition in vivo at 30 mg/kg [20]: 63%
- Ratio IC50 [21]: 7
